# Source: PubChem BioAssay
# Only some compounds are listed: those with a hit (about 9.4% of all), similar ones and a draw of the others.
# Beta cell apopt = inhibitors of cytokine-induced beta cell apoptosis, primary screen, luminescence. INS-1E cytokine-induced death, ATP luminescence, 48 h; percent of positive-control rescue, neutral wells zero. protection from apoptosis, % (concentration not given with the values). actives 0.8% (n = 300,000). AID 435005, 2010;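 active means Every replicate reaches about 75%, or at least half do and their mean reaches it too, limit read from the data; inconclusive means At least half of replicates reach the limit but their mean does not; inactive means Under half of replicates reach the limit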;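 further: 0% = cytokine-treated negative control wells and 100% = positive control rescue; higher means more ATP so stronger rescue from cytokine killing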
# L major viab = Leishmania major promastigote growth inhibition, primary screen. Leishmania major promastigotes, resazurin fluorescence viability. inhibition, % at 10 µM. actives 9% (n = 200,000). AID 1063, 2008; in the data active means inhibition above about 50%;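 further: promastigotes grown with compound for 44 hours at 28 °C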
# SKKanGAS inh = S. pyogenes SKKanGAS growth inhibitors in kanamycin, primary screen, streptokinase expression inhibitor project, SKKanGAS strain, BacTiter-Glo luminescence | 6 h | inhibition, % at 7.5 µM | actives 1.3% (n = 300,000) | AID 1662, 2009;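 active means mean replicate score, as percent of positive control median, at least 50; inconclusive means mean below 50 but one replicate at or above 50; inactive means mean and every replicate below 50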;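 further: strain carries kanamycin resistance gene driven by streptokinase promoter and grows in 40 µg/ml kanamycin; loss of luminescence reflects streptokinase promoter inhibition or plain growth inhibition; 0% = median of DMSO wells and 100% = positive control at its reference dose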
# T cruzi inh = inhibitors of intracellular T. cruzi growth, primary screen, luminescence, NIH3T3 host cells. T. cruzi beta-gal in NIH3T3, 90 h. AID 1885, 2009. inhibition, % (no concentration beside the values). actives 1.4% (n = 300,000);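 active means mean inhibition across valid replicates above about 55%, limit read from the data; inconclusive means mean below that limit but half or more replicates reach it; inactive means mean below it, under half of replicates reach it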;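 further: signal also drops with host cell toxicity which is not excluded here; 0% = plate median of DMSO wells and 100% = zero luminescence signal; higher percent means less beta-gal luminescence so fewer parasites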
#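 System – NIH/3T3 host cells with β-galactosidase reporter T. cruzi · Doses – single 50 nL compound addition per well in DMSO · Reagent – 5000 T. cruzi trypomastigotes/well · Medium – Low-serum DMEM with 2% FBS · Timing – ≥90 h infection period, 3 h prior cell attachment · Evaluation – parasite load inhibition, % · Technique – GalScreen luminescence, 60 min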
# CSC inhib = cancer stem cell viability inhibitors, primary screen, luminescence. inhibition, % at 7.5 µM. cancer stem cell-like cells viability. actives 1.1% (n = 300,000); in the data active means inhibition above about 75%; inconclusive means no clear call, values can overlap the other calls; tested in HMLE shEcad cells
# Mdm2-MdmX inh = inhibitors of human Mdm2-MdmX association, primary screen, cell-based, luminescence, split luciferase, SaOS-2, uHTS | Protein Mdm4 (Homo sapiens) + E3 ubiquitin-protein ligase Mdm2 (Homo sapiens), … | SaOS-2 split-luciferase Mdm2/MdmX complementation | inhibition, % at 8 µM | actives 3% (n = 330,000) | AID 485346, 2010;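 active means inhibition of at least 50% at 8 µM in the primary screen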
# Lmaj promast 1uM = Leishmania major promastigote growth inhibition, confirmation, 1 µM repeat of primary hits | shares compounds with L major viab | L. major promastigote growth, resazurin fluorescence, 48 h | inhibition, % at 1 µM | actives 13% (n = 1,100);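 active means inhibition above about 50% in both repeat tests, limit read from the data; inconclusive means one repeat under the set limit, the other over it; inactive means both repeats under the set limit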
# Numbers without * were called inactive; ? = inconclusive; . = not tested or not shown.
SMILES,Beta cell apopt,L major viab,SKKanGAS inh,T cruzi inh,CSC inhib,Mdm2-MdmX inh,Lmaj promast 1uM
Cc1cccc(C)c1-n1nnnc1S(=O)(=O)Cc1ccccc1Cl,3.7,76.7*,.,.,-0.2,20.9,-19.7
Cc1c(NC(=O)OC(C)C)sc(=S)n1C,-2.0,96.7*,-4.6,-1.3,-8.9,0.0,10.1
C(=N\Nc1nc2ccccc2[nH]1)/c1ccccn1,.,99.7*,25.4,68.7*,.,.,-7.9
CCOC(=O)C1CCN(S(=O)(=O)c2cn(C)cn2)CC1,-2.1,.,-3.5,-23.8,7.7,10.8,.
CCN1C=C(Cc2ccc(OC)cc2)C2=C(C1)C(c1ccc(OC)cc1)C(C#N)=C(N)O2 (stereo not given),-0.7,99.8*,7.1,28.5,-0.8,-0.2,-3.2
COC(=O)C1=C(C)NC(C)=C(C(=O)OCC2CCCO2)C1c1ccc(Cl)c([N+](=O)[O-])c1 (stereo not given),.,.,2.5,30.0,-3.2,29.3,.
CCOc1ccc2nc(N(CCN(C)C)C(=O)c3cc4ccccc4cc3OC)sc2c1,0.2,.,-2.5,23.0,-9.4,43.7,.
COc1cccc2c(=O)c(C/C=C(/C)Cl)c(C)[nH]c12,-3.8,100.4*,0.2,?,-4.1,-1.4,99.3*
CCOC(=O)c1cc(-c2ccc(N)cc2)sc1N,5.5,60.0*,12.4,5.3,23.4,-72.9,-4.7
Cc1ccc(C)c2[nH]c(=O)c(CN(Cc3nnnn3C3CCCCC3)CC3CCCO3)cc12 (stereo not given),-2.8,99.6*,12.4,25.6,-12.7,3.1,.
Cc1onc(-c2ccccc2Cl)c1-c1nc(-c2ccccn2)no1,-3.0,74.5*,0.6,19.6,10.2,19.4,14.6
CC(C)OC(=O)CSc1nnc(-c2ccccn2)n1N,-3.3,.,-6.4,8.6,9.9,-1.9,.
COc1ccc(NC(=O)CN2CCCC2c2cccs2)cc1S(=O)(=O)N1CCCCC1 (stereo not given),14.9,.,.,.,-24.1,2.3,.
Cc1ccc(C(O)P(=O)(OC2CCCCC2)OC2CCCCC2)cc1 (stereo not given),.,89.3*,12.1,18.9,-6.2,16.1,13.2
CC1(C)c2ssc(=S)c2-c2ccccc2N1C(=O)c1ccco1,-2.8,5.2,10.4,3.9,2.3,24.7,.
CN1CCN(CC(=O)c2ccccc2F)CC1,-4.1,.,1.5,-8.9,-0.1,14.9,.
CCn1c(C)c(P(c2ccccc2)c2ccccc2)[n+]2ccccc12,10.5,94.5*,-3.5,-13.8,2.4,-25.5,-10.9
C/C(=N\NC(=O)c1c[nH]c2ccccc12)c1ccc(C)o1,0.9,53.5*,-1.8,-2.1,4.4,-4.8,-0.1
CSc1nnc(Cc2sc(-c3ccccc3)nc2-c2ccccc2)o1,23.6,93.2*,-11.8,23.0,7.5,29.6,-11.2
Cc1ccc(CNC(=O)CSc2nc3n[nH]c(C)c3c(=N)n2-c2cccc(C)c2)cc1,0.5,2.6,1.2,-0.6,.,21.4,.
CCc1ccccc1N(C)S(=O)(=O)c1cc(-c2cc(C)no2)ccc1OC,-13.0,.,3.5,18.0,51.2,36.8,.
O=C(O)c1ccc(-c2nc(-c3ccccc3)c(-c3cccs3)[nH]2)cc1,-3.0,.,13.4,-10.8,-19.1,8.2,.
CC1CN=C(N(C(=S)Nc2ccccc2)c2cccc(C(F)(F)F)c2)S1 (stereo not given),5.5,.,-2.4,-1.4,7.3,-24.0,.
Cc1c(-c2ccccc2)c(P(=O)(N2CCOCC2)N2CCOCC2)c2ccccn12,10.2,55.0*,0.7,10.3,-2.9,-22.3,-4.5
COc1ccc(C)cc1-n1nnnc1SCC(=O)NC1CC1,-3.1,.,.,.,-5.8,20.7,.
O=P(C1=C(N2CCOCC2)/C(=C\c2ccccc2)CC1)(N1CCOCC1)N1CCOCC1,-0.6,2.5,-0.3,-5.3,-2.3,11.7,.
Cc1ccc(S(=O)(=O)N[C@H](C(=O)OCn2nnc3ccccc3c2=O)C(C)C)cc1,-9.7,67.4*,-3.2,-15.6,-21.8,16.4,-8.3
